According to ChEMBL document CHEMBL4373653, “FgaPT2, a biocatalytic tool for alkyl-diversification of indole natural products” (Medchemcomm, 2019):
Activity calls are given as the source filed them. No cut-off for these calls is given here.

Columns and labels:
HCT-116 = test: Cytotoxicity against human HCT116 cells incubated for 48 hrs by Celltiter-blue assay; format: cell-based; conditions: HCT-116, 48 h
How it was run: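 HCT-116 cells, 2.0e3 per well in McCoy's medium, grown 24 h. A baseline CellTiter-Blue reading (90 min, 37 °C; ex 544/em 590 nm) was taken at treatment. Serial dilutions were added at 4X in medium and incubated 48 h, then read again with CellTiter-Blue. Growth was expressed relative to untreated cells, four-parameter dose-response fit to IC50, n = 2, Taxol internal control.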

[1] = target: T1, Tryptophan dimethylallyltransferase (Neosartorya fumigata (strain ATCC MYA-4609 / Af293 / CBS 101355 / FGSCA1100) (Aspergillus fumigatus)) (UniProt Q50EL0); test: Substrate activity at recombinant N-terminal His6-fusion tagged Aspergillus fumigatus FgaPT2 expressed in Escherichia coli BL21 (DE3) assessed as alkylation of L-tryptophan by measuring product formation at pH 7.5 in Tris buffer after 16 hrs by RP-HPLC analysis
T1 sequence (whole entry): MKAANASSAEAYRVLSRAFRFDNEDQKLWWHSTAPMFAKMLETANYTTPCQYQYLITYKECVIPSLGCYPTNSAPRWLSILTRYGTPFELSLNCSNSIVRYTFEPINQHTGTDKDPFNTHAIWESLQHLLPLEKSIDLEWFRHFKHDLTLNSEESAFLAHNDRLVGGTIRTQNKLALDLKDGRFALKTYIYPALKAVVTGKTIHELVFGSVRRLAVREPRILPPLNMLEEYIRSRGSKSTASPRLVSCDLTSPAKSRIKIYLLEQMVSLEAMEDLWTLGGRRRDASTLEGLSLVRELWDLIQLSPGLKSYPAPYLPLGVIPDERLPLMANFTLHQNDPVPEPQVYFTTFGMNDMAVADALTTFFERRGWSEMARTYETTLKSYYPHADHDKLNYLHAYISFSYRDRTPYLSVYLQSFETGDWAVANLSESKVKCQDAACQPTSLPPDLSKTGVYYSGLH
How it was run: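 The enzyme was codon-optimized and purified by Ni-NTA. Reaction: 1.2 mM alkyl-PP donor, 1 mM L-Trp, 5 μM FgaPT2 in 25 mM Tris pH 7.5, 5 mM MgCl2, 50 mM KCl, 35 °C for 16 h. It was quenched with an equal volume of methanol and centrifuged. Analysis was by RP-HPLC (C18, water/0.1% TFA–acetonitrile gradient, A254). Negative controls omitted the enzyme or the donor.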

[2] = substrate: CC/C(C)=C/COP(=O)(O)OP(=O)(O)O; conditions: Aspergillus fumigatus Af293
[3] = substrate: C/C=C/COP(=O)(O)OP(=O)(O)O; conditions: Aspergillus fumigatus Af293
[4] = substrate: O=P(O)(O)OP(=O)(O)OCC=C1CCCC1; conditions: Aspergillus fumigatus Af293
[5] = substrate: C/C(Cl)=C/COP(=O)(O)OP(=O)(O)O; conditions: Aspergillus fumigatus Af293
[6] = substrate: C/C=C/C=C(\C)COP(=O)(O)OP(=O)(O)O; conditions: Aspergillus fumigatus Af293
[7] = substrate: C=C/C=C(\C)COP(=O)(O)OP(=O)(O)O; conditions: Aspergillus fumigatus Af293
[8] = substrate: O=P(O)(O)OP(=O)(O)OCc1ccccc1; conditions: Aspergillus fumigatus Af293
[9] = substrate: O=P(O)(O)OP(=O)(O)OCc1ccc(Br)cc1; conditions: Aspergillus fumigatus Af293
[10] = substrate: CC(C)=C/C=C/COP(=O)(O)OP(=O)(O)O; conditions: Aspergillus fumigatus Af293
[11] = substrate: O=P(O)(O)OP(=O)(O)OCc1ccc(F)cc1; conditions: Aspergillus fumigatus Af293
[12] = substrate: O=P(O)(O)OP(=O)(O)OCC=C1CCCCC1; conditions: Aspergillus fumigatus Af293
[13] = substrate: COc1cccc(COP(=O)(O)OP(=O)(O)O)c1; conditions: Aspergillus fumigatus Af293
[14] = substrate: C=C/C=C/COP(=O)(O)OP(=O)(O)O; conditions: Aspergillus fumigatus Af293
[15] = substrate: COc1ccccc1COP(=O)(O)OP(=O)(O)O; conditions: Aspergillus fumigatus Af293
[16] = substrate: CCC(=CCOP(=O)(O)OP(=O)(O)O)CC; conditions: Aspergillus fumigatus Af293
[17] = substrate: O=P(O)(O)OP(=O)(O)OCC1=CCCCC1; conditions: Aspergillus fumigatus Af293
[18] = substrate: O=P(O)(O)OP(=O)(O)OCc1ccc(Cl)cc1; conditions: Aspergillus fumigatus Af293
[19] = substrate: C/C=C/COP(=O)(O)OP(=O)(O)O; conditions: Aspergillus fumigatus Af293; remark: listed apart in the source
[20] = substrate: O=P(O)(O)OP(=O)(O)OCC=C1CCCC1; conditions: Aspergillus fumigatus Af293; remark: listed apart in the source
[21] = substrate: O=P(O)(O)OP(=O)(O)OCc1ccccc1; conditions: Aspergillus fumigatus Af293; remark: listed apart in the source
[22] = substrate: O=P(O)(O)OP(=O)(O)OCc1ccc(Br)cc1; conditions: Aspergillus fumigatus Af293; remark: listed apart in the source
[23] = substrate: O=P(O)(O)OP(=O)(O)OCc1ccc(F)cc1; conditions: Aspergillus fumigatus Af293; remark: listed apart in the source
[24] = substrate: O=P(O)(O)OP(=O)(O)OCC=C1CCCCC1; conditions: Aspergillus fumigatus Af293; remark: listed apart in the source
[25] = substrate: COc1cccc(COP(=O)(O)OP(=O)(O)O)c1; conditions: Aspergillus fumigatus Af293; remark: listed apart in the source
[26] = substrate: COc1ccccc1COP(=O)(O)OP(=O)(O)O; conditions: Aspergillus fumigatus Af293; remark: listed apart in the source
[27] = substrate: CCC(=CCOP(=O)(O)OP(=O)(O)O)CC; conditions: Aspergillus fumigatus Af293; remark: listed apart in the source
[28] = substrate: CC/C(C)=C/COP(=O)(O)OP(=O)(O)O; conditions: Aspergillus fumigatus Af293; remark: listed apart in the source
[29] = substrate: C/C=C/COP(=O)(O)OP(=O)(O)O; conditions: Aspergillus fumigatus Af293; remark: listed apart in the source
[30] = substrate: O=P(O)(O)OP(=O)(O)OCC=C1CCCC1; conditions: Aspergillus fumigatus Af293; remark: listed apart in the source
[31] = substrate: C/C(Cl)=C/COP(=O)(O)OP(=O)(O)O; conditions: Aspergillus fumigatus Af293; remark: listed apart in the source
[32] = substrate: C/C=C/C=C(\C)COP(=O)(O)OP(=O)(O)O; conditions: Aspergillus fumigatus Af293; remark: listed apart in the source
[33] = substrate: C=C/C=C(\C)COP(=O)(O)OP(=O)(O)O; conditions: Aspergillus fumigatus Af293; remark: listed apart in the source
[34] = substrate: O=P(O)(O)OP(=O)(O)OCc1ccccc1; conditions: Aspergillus fumigatus Af293; remark: listed apart in the source
[35] = substrate: O=P(O)(O)OP(=O)(O)OCc1ccc(Br)cc1; conditions: Aspergillus fumigatus Af293; remark: listed apart in the source
[36] = substrate: CC(C)=C/C=C/COP(=O)(O)OP(=O)(O)O; conditions: Aspergillus fumigatus Af293; remark: listed apart in the source
[37] = substrate: O=P(O)(O)OP(=O)(O)OCc1ccc(F)cc1; conditions: Aspergillus fumigatus Af293; remark: listed apart in the source
[38] = substrate: O=P(O)(O)OP(=O)(O)OCC=C1CCCCC1; conditions: Aspergillus fumigatus Af293; remark: listed apart in the source
[39] = substrate: COc1cccc(COP(=O)(O)OP(=O)(O)O)c1; conditions: Aspergillus fumigatus Af293; remark: listed apart in the source
[40] = substrate: C/C(Br)=C/COP(=O)(O)OP(=O)(O)O; conditions: Aspergillus fumigatus Af293
[41] = substrate: C=C/C=C/COP(=O)(O)OP(=O)(O)O; conditions: Aspergillus fumigatus Af293; remark: listed apart in the source
[42] = substrate: COc1ccccc1COP(=O)(O)OP(=O)(O)O; conditions: Aspergillus fumigatus Af293; remark: listed apart in the source
[43] = substrate: CCC(=CCOP(=O)(O)OP(=O)(O)O)CC; conditions: Aspergillus fumigatus Af293; remark: listed apart in the source
[44] = substrate: O=P(O)(O)OP(=O)(O)OCC1=CCCCC1; conditions: Aspergillus fumigatus Af293; remark: listed apart in the source
[45] = substrate: O=P(O)(O)OP(=O)(O)OCc1ccc(Cl)cc1; conditions: Aspergillus fumigatus Af293; remark: listed apart in the source

Molecule: CC/C(C)=C/Cc1ccc2[nH]c3c4[nH]c5ccccc5c4c4c(c3c2c1)C(=O)NC4O (stereo not given)
- IC50 (HCT-116): 38 µM

Molecule: O=C1NC(O)c2c1c1c3cc(CC=C4CCCC4)ccc3[nH]c1c1[nH]c3ccccc3c21 (stereo not given)
- IC50 (HCT-116): 58 µM

Molecule: O=C1NC(O)c2c1c1c3cc(CC4=CCCCC4)ccc3[nH]c1c1[nH]c3ccccc3c21 (stereo not given)
- IC50 (HCT-116): 61 µM

Molecule: COc1ccc(COP(=O)(O)OP(=O)(O)O)cc1
- Activity [1]: inactive

Molecule: CC(C)=CCc1ccc2[nH]c3c4[nH]c5ccccc5c4c4c(c3c2c1)C(=O)NC4O (stereo not given)
- IC50 (HCT-116): 62 µM

Molecule: COc1ccc(COP(=O)(O)OP(=O)(O)O)c(OC)c1
- Activity [1]: inactive

Molecule: CCC(=CCc1ccc2[nH]c3c4[nH]c5ccccc5c4c4c(c3c2c1)C(=O)NC4O)CC (stereo not given)
- IC50 (HCT-116): 35 µM

Molecule: Cc1ccc(COP(=O)(O)OP(=O)(O)O)cc1
- Activity [1]: inactive

Molecule: O=C1NC(O)c2c1c1c3cc(CC=C4CCCCC4)ccc3[nH]c1c1[nH]c3ccccc3c21 (stereo not given)
- IC50 (HCT-116): 31 µM

Molecule: COc1ccc(COP(=O)(O)OP(=O)(O)O)cc1OC
- Activity [1]: inactive

Molecule: O=P(O)(O)OP(=O)(O)OCc1cc(F)cc(F)c1
- Activity [1]: inactive

Molecule: COc1cc(COP(=O)(O)OP(=O)(O)O)cc(OC)c1OC
- Activity [1]: inactive

Molecule: C=C(C)COP(=O)(O)OP(=O)(O)O
- Activity [1]: inactive

Molecule: O=[N+]([O-])c1ccc(COP(=O)(O)OP(=O)(O)O)cc1
- Activity [1]: inactive

Molecule: CC(=O)COP(=O)(O)OP(=O)(O)O
- Activity [1]: inactive

Molecule: O=C1NC(O)c2c1c1c3ccccc3[nH]c1c1[nH]c3ccccc3c21 (stereo not given)
- IC50 (HCT-116): 11 µM

B1: Tryptophan dimethylallyltransferase (Neosartorya fumigata (strain ATCC MYA-4609 / Af293 / CBS 101355 / FGSCA1100) (Aspergillus fumigatus)), Q50EL0 (protein)
chain: MKAANASSAEAYRVLSRAFRFDNEDQKLWWHSTAPMFAKMLETANYTTPCQYQYLITYKECVIPSLGCYPTNSAPRWLSILTRYGTPFELSLNCSNSIVRYTFEPINQHTGTDKDPFNTHAIWESLQHLLPLEKSIDLEWFRHFKHDLTLNSEESAFLAHNDRLVGGTIRTQNKLALDLKDGRFALKTYIYPALKAVVTGKTIHELVFGSVRRLAVREPRILPPLNMLEEYIRSRGSKSTASPRLVSCDLTSPAKSRIKIYLLEQMVSLEAMEDLWTLGGRRRDASTLEGLSLVRELWDLIQLSPGLKSYPAPYLPLGVIPDERLPLMANFTLHQNDPVPEPQVYFTTFGMNDMAVADALTTFFERRGWSEMARTYETTLKSYYPHADHDKLNYLHAYISFSYRDRTPYLSVYLQSFETGDWAVANLSESKVKCQDAACQPTSLPPDLSKTGVYYSGLH
- kcat [2]: 0.165 s⁻¹
- kcat [3]: 0.0095 s⁻¹
- kcat [4]: 0.084 s⁻¹
- kcat [5]: 0.0217 s⁻¹
- kcat [6]: 0.282 s⁻¹
- kcat [7]: 0.337 s⁻¹
- kcat [8]: 0.0227 s⁻¹
- kcat [9]: 0.00223 s⁻¹
- kcat [10]: 0.467 s⁻¹
- kcat [11]: 0.0046 s⁻¹
- kcat [12]: 0.0533 s⁻¹
- kcat [13]: 0.00283 s⁻¹
- kcat [14]: 0.433 s⁻¹
- kcat [15]: 0.0322 s⁻¹
- kcat [16]: 0.108 s⁻¹
- kcat [17]: 0.00267 s⁻¹
- kcat [18]: 0.00327 s⁻¹
- Km [19]: 140 µM
- Km [20]: 310 µM
- Km [21]: 220 µM
- Km [22]: 320 µM
- Km [23]: 400 µM
- Km [24]: 1400 µM
- Km [25]: 730 µM
- Km [26]: 570 µM
- Km [27]: 370 µM
- kcat/Km [28]: 350 M⁻¹ s⁻¹
- kcat/Km [29]: 65 M⁻¹ s⁻¹
- kcat/Km [30]: 267 M⁻¹ s⁻¹
- kcat/Km [31]: 41.7 M⁻¹ s⁻¹
- kcat/Km [32]: 200 M⁻¹ s⁻¹
- kcat/Km [33]: 267 M⁻¹ s⁻¹
- kcat/Km [34]: 103 M⁻¹ s⁻¹
- kcat/Km [35]: 7 M⁻¹ s⁻¹
- kcat/Km [36]: 433 M⁻¹ s⁻¹
- kcat/Km [37]: 11.5 M⁻¹ s⁻¹
- kcat/Km [38]: 36.7 M⁻¹ s⁻¹
- kcat/Km [39]: 3.83 M⁻¹ s⁻¹
- kcat/Km [40]: 21.7 M⁻¹ s⁻¹
- kcat/Km [41]: 650 M⁻¹ s⁻¹
- kcat/Km [42]: 56.7 M⁻¹ s⁻¹
- kcat/Km [43]: 283 M⁻¹ s⁻¹
- kcat/Km [44]: 16.7 M⁻¹ s⁻¹
- kcat/Km [45]: 7.67 M⁻¹ s⁻¹
